# Rtt109 Vps75: blocks Candida albicans Rtt109/Vps75 acetyltransferase activity; AID 540336; Q5AAJ8; actives 0.16% (n = 330,000); purified Rtt109/Vps75, ThioGlo CoA-SH fluorescence, 4 h; inhibition, % at 34.9 µM;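 active = inhibition of at least 50% in every replicate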
# Target sequence (Q5AAJ8 whole entry, looked up): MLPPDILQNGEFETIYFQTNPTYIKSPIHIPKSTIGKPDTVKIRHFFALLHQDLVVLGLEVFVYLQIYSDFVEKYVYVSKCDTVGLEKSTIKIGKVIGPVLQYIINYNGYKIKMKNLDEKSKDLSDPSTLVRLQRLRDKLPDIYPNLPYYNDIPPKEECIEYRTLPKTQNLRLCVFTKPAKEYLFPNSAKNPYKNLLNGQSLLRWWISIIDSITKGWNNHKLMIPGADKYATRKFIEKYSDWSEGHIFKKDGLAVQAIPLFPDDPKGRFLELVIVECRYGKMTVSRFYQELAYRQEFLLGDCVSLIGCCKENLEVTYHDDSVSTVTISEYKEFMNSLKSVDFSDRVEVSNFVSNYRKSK
# CSC inhib: blocks cancer stem cells | AID 2717 | cancer stem cell-like cells viability, luminescence | actives 1.1% (n = 300,000) | inhibition, % at 7.5 µM; in the data active = inhibition above about 75%; tested in HMLE shEcad cells
# PglD DTNB: PglD (C. jejuni) enzyme inhibition | actives 0.098% (n = 360,000) | inhibition, % at 12.5 µM | purified PglD enzyme, DTNB colorimetric CoA detection; in the data active = inhibition above about 16%, passing the limit was not always enough
# FN deposition inh: fibronectin deposition inhibition; AH1F fibroblasts, Alexa488-fibronectin deposition fluorescence, overnight; inhibition, % at 12.6 µM; actives 0.086% (n = 350,000);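 active = mean inhibition across replicates of 30% or more, regardless of how many single replicates reach that level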;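 also: positive control wells lacked labelled fibronectin entirely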
#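 test system = AH1F fibroblasts assembling fluorescent fibronectin matrix | quantity = 10000 AH1F cells per well | buffer or medium = DMEM plus 2% serum, read in PBS | doses = single dose, pinned | incubation = 1 h cell attachment, overnight exposure to compound and label | detection = fluorescence at 485 nm excitation, 525 nm emission | read-out basis = inhibition from reduced deposited-fibronectin fluorescence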
# PfHsp90 yeast 2: inhibits growth of yeast expressing Plasmodium falciparum Hsp90. S. cerevisiae expressing PfHsp90, BacTiter-Glo ATP, 48 h; yeast lacking PDR1 and PDR3 efflux regulators. inhibition, % at 9.4 µM. actives 0.32% (n = 310,000);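 active = every replicate shows inhibition above about 80%, whatever the replicate mean, limit read from the data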;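 also: 0% = DMSO neutral controls and 100% = 20 µM radicicol positive controls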
# SKKanGAS inh: inhibitors of SKKanGAS S. pyogenes growth in kanamycin (SK-promoter or general growth effect); inhibition, % at 7.5 µM; actives 1.3% (n = 300,000); BacTiter-Glo, 6 h;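 active = mean replicate score, as percent of positive control median, at least 50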;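 also: strain carries kanamycin resistance gene driven by streptokinase promoter and grows in 40 µg/ml kanamycin; loss of luminescence reflects streptokinase promoter inhibition or plain growth inhibition; 0% = median of DMSO wells and 100% = positive control at its reference dose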
# Numbers without * were called inactive; ? = inconclusive; . = no result given. In the library only some 1.7% were active in any assay of this set; here they are far more common.
SMILES,Rtt109 Vps75,CSC inhib,PglD DTNB,FN deposition inh,PfHsp90 yeast 2,SKKanGAS inh
CC(C)CC#Cc1ccc([C@@H]2[C@@H](CO)N3C(=O)CN(C(=O)NC4CCCC4)C[C@@H]23)cc1,.,.,.,-9,.,.
CC(/C=C1\SC(=S)N(CCCC(=O)Nc2ccc(C(=O)O)cc2)C1=O)=C\c1ccccc1,-3,.,-16,.,-12,121*
CC(C)(C)c1ccc(OCC(=O)NNC(=S)NC(=O)c2ccco2)c(Br)c1,4,-10,-3,.,-58,119*
Cc1ccc(S(=O)(=O)Nc2ccc3c(c2)CC(=O)N([C@H](C)CO)C[C@H](C)[C@H](CN(C)S(=O)(=O)c2c(C)noc2C)O3)cc1,.,.,1,.,.,.
Cc1nnc(SCC2=C(C(=O)O)N3C(=O)C(NC(=O)Cn4nc(C(F)F)cc4C)C3SC2)s1 (centres undefined),.,-3,.,-7,-42,112*
Cc1cc(C)c(C#N)c(SCc2nnc(-c3ccccc3)o2)n1,-1,.,3,.,17,2
CCCCCCCCOC(=O)C1=C(C)Nc2nnnn2C1c1cccs1 (centres undefined),13,102*,3,.,-15,107*
CNC[C@@H]1Oc2c(NC(C)=O)cccc2C(=O)N(C)C[C@H]1C,.,.,.,2,.,.
O=C1CN(C(=O)N[C@@H](Cc2ccccc2)C(=O)N[C@H](C(=O)O)c2ccccc2)c2ccccc2N1,1,-14,0,-3,6,-1
Cc1cc(C)cc(-n2cccc2/C=C2/C(=N)N3C(=NC2=O)SN=C3S(C)(=O)=O)c1,5,72,.,.,-4,71*
OCCN(CCO)c1ccc(C(c2ccc(Cl)cc2)c2ccc(N(CCO)CCO)cc2Cl)c(Cl)c1,5,22,-1,-6,-15,93*
O=C(N/N=C/c1c(O)ccc2ccccc12)c1[nH]ncc1Br,12,108*,.,-3,-32,14
O=C(Nc1nc(-c2ccccn2)cs1)c1ccc(Br)s1,5,97*,5,.,126*,3
Cc1cc(C(C)(C)C)cc(C)c1COC(=O)c1cccnc1,1,-1,.,-7,-5,64*
COc1ccc(S(=O)(=O)NC2CC3CCC2C3)cc1Cl (centres undefined),-6,-3,3,.,141*,0
CN1c2ccc(-c3cccc(C#N)c3)cc2[C@H]2[C@H](CCN2C(=O)CC2CC2)[C@H]1CO,.,.,-5,-3,.,.
O=C(CCN1CCCCC1)NCC[C@@H]1CC[C@@H](NC(=O)C2CCC2)[C@@H](CO)O1,.,.,-2,.,.,.
CCC(=O)OCOc1ccc(/C=C2/CCC(CN(C)C)C2=O)cc1 (centres undefined),2,.,.,17,143*,.
O=C(Cn1nc2ccccc2n1)N/N=C/c1cc([N+](=O)[O-])ccc1O,12,7,-7,.,6,104*
COc1ccc(NC(=O)c2c(N)no[n+]2[O-])c(OC)c1,5,8,.,7,15,5
C=C[C@H](COC(C)=O)N(C(=O)OC(C)(C)C)S(=O)(=O)c1ccc(Br)cc1,.,.,0,.,.,.
O=C(C=Cc1ccccc1O)c1ccccc1O,4,.,0,-1,?,.
O=C(C[C@H]1CC[C@H]2[C@@H](COC[C@@H](O)CN2C(=O)Nc2ccc(Cl)cc2)O1)N1CCCCC1,.,.,1,-13,.,.
CC1(C)SC2C(NC(=O)C3(N)CCCCC3)C(=O)N2C1C(=O)O (centres undefined),8,.,-6,.,-7,.
C/C(=N\N=C(/N)SC1CC(=O)N(c2ccc(Br)cc2)C1=O)c1cccs1 (centres undefined),-5,47,-2,.,-22,98*
SMILES,Rtt109 Vps75,CSC inhib,PglD DTNB,FN deposition inh,PfHsp90 yeast 2,SKKanGAS inh
COc1ccc(/C=C2/SC(=S)N(Cc3ccccc3)C2=O)cc1O,8,25,4,7,-18,-1
COc1cccc(NC(=O)Nc2nc(-c3ccc(OC)c(OC)c3)cs2)c1,14,104*,0,28,-2,33
COc1cccc(-c2ccc(C#N)c(OC(=O)c3c(Cl)cccc3Cl)n2)c1,1,77*,.,.,13,-4
COc1ccc(CC(=O)NNC(=S)NC(=O)c2cc(OC)c(OC)c(OC)c2)cc1,.,.,-1,1,.,.
Nc1nc(N)nc(-c2ccc(Oc3ccccc3)cc2)n1,-1,-14,-2,.,18,5
Cc1ccc(/C=C/C(=O)c2c(C)nc3ccccn23)cc1,-2,47,2,.,-38,23
Cc1cc(C)cc(NC(=O)Nc2ccc(-n3ccc(C(F)(F)F)n3)cc2)c1,15,104*,-7,1,8,1
C[C@H]1CN([C@@H](C)CO)C(=O)c2cc(NS(C)(=O)=O)ccc2O[C@H]1CN(C)Cc1ccc(C(=O)O)cc1,.,.,-1,.,.,.
COc1ccc(S(=O)(=O)N(C)C[C@H]2Oc3ccc(NC(=O)NC4CCCCC4)cc3CC(=O)N([C@H](C)CO)C[C@@H]2C)cc1,.,.,-4,14,.,.
CC(C)[C@H](CO)N(Cc1cccc(F)c1)c1nc(Nc2cccc(Cl)c2)c2ncn(C(C)C)c2n1,-6,71,7,3,8,36
COc1ccc(NS(=O)(=O)c2cccc(C(=O)N/N=C(\C)c3ccc(-n4ccnc4)cc3)c2)cc1,-1,95*,4,.,-20,18
O=C1C2C3C=CC(CO)(O3)C2C(=O)N1c1ccccc1-c1ccccc1 (centres undefined),-4,-7,3,.,142*,.
COc1ccc(S(=O)(=O)Nc2cccc3c2O[C@@H](CN(C)Cc2ccc(Cl)c(Cl)c2)[C@H](C)CN([C@H](C)CO)C3=O)cc1,.,.,.,-1,.,.
N#C[C@@H]1[C@H](c2ccc(C3=CCCC3)cc2)[C@H](CO)N1C(=O)C1CCC1,.,.,-1,12,.,.
O=C(C[C@@H]1C[C@@H]2c3cc(NC(=O)c4ccc5c(c4)OCO5)ccc3O[C@@H]2[C@@H](CO)O1)NCc1ccc(Oc2ccccc2)cc1,.,.,-2,31*,.,.
COc1ccc(C(=O)CC(=O)C(=O)Nc2cc(OC)ccc2OC)cc1,-25,-4,.,1,9,1
CO[C@H]1CN(C)C(=O)c2cc(NC(C)=O)ccc2OC[C@@H](C)NC[C@@H]1C,.,.,19*,.,.,.
CCOC(=O)c1c(NC(=O)C(=O)N/N=C/c2ccccc2OC)sc2c1CCCCC2,-6,14,.,-17,11,14
O=C1COc2ccc(C(=O)NCc3ccco3)cc2N1,67*,2,4,.,1,0
CCOc1cc(/C=N/N=C(N)N)ccc1OCc1ccc(Cl)cc1,44,106*,-1,9,-7,4
COc1cnc(-c2ccccc2)nc1Oc1ccccc1C,9,3,4,.,2,7

# Screening data deposited in PubChem BioAssay by Broad Institute.
